Results: ChEMBL document CHEMBL2380254, “Optimization of tocotrienols as antiproliferative and antimigratory leads” (Eur J Med Chem, 2013)

Legend:
MDA-MB-231 [1] = test: Growth inhibition of human MDA-MB-231 cells assessed as cell growth at 10 uM after 48 hrs by sulforhodamine B assay; format: functional; settings: MDA-MB-231, 48 h, read-out: Activity
In short: (§1)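 Single-dose NCI-60 screen: adherent cells in RPMI 1640 with 5% FBS were exposed to 10 µM for 48 h at 37 °C after a 24 h preincubation. They were fixed in situ with cold TCA (10% final), stained with 0.4% SRB in 1% acetic acid, solubilized in 10 mM Tris base, and read at 515 nm. Percent growth was taken relative to time-zero and control plates.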

CAKI-1 = test: Growth inhibition of human CAKI-1 cells after 48 hrs by sulforhodamine B assay; format: functional; settings: CAKI-1, 48 h
In short: (§2)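 NCI-60 screen: cells in RPMI 1640 with 5% FBS and 2 mM glutamine, 5000–40,000 cells/well, preincubated 24 h. Five concentrations (10-fold dilutions; 100 to 0.001 µM) applied for 48 h at 37 °C. TCA fixation, SRB stain, absorbance at 515 nm. Time-zero plates included; GI50 where 100×(T−T0)/(C−T0)=50.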

SNB-19 = test: Growth inhibition of human SNB19 cells after 48 hrs by sulforhodamine B assay; format: functional; settings: SNB-19, 48 h
In short: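 NCI-60 five-dose screen. Cells were grown in RPMI 1640 with 5% FBS and 2 mM L-glutamine, plated at 5000–40,000 cells/well and incubated 24 h before dosing, with T0 plates TCA-fixed. DMSO stocks were diluted to doses of […] and exposed 48 h at 37 °C, 5% CO2. Cells were fixed with cold TCA (final 10%, 60 min, 4 °C), stained with 0.4% SRB in 1% acetic acid for 10 min, solubilized in 10 mM trizma base and read at 515 nm. GI50 is where 100×(T−T0)/(C−T0)=50.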

HL-60(TB) = test: Growth inhibition of human HL-60(TB) cells after 48 hrs by sulforhodamine B assay; format: functional; settings: HL-60, 48 h
In short: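 HL-60(TB) cells (suspension) grown in RPMI 1640 with 5% FBS and 2 mM L-glutamine. They were plated and preincubated for 24 h, with T0 plates fixed at that point. Drug was given at five 10-fold dilutions for 48 h at 37 °C. Settled cells were fixed with TCA (16% final), stained with 0.4% SRB in 1% acetic acid and read at 515 nm. GI50 was taken where 100×(T−T0)/(C−T0)=50.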

U-251 = test: Growth inhibition of human U251 cells assessed as cell growth at 10 uM after 48 hrs by sulforhodamine B assay; format: functional; settings: U-251, 48 h, read-out: Activity
In short: (§3)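 Single-dose NCI-60 test at 10 µM. Cells were grown in RPMI 1640 with 5% FBS and 2 mM L-glutamine, preincubated 24 h, with T0 plates TCA-fixed. Exposure was 48 h at 37 °C, 5% CO2. Cells were fixed with cold TCA (final 10%, 4 °C, 60 min), stained with SRB and read at 515 nm. Percent growth was taken relative to T0 and untreated control; negative values denote cell kill.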

OVCAR-3 = test: Growth inhibition of human OVCAR3 cells assessed as cell growth at 10 uM after 48 hrs by sulforhodamine B assay; format: functional; settings: OVCAR-3, 48 h, read-out: Activity; in short: as §1
SK-MEL-2 = test: Growth inhibition of human SK-MEL-2 cells assessed as cell growth at 10 uM after 48 hrs by sulforhodamine B assay; format: functional; settings: SK-MEL-2, 48 h, read-out: Activity; in short: as §1
CCRF-CEM = test: Growth inhibition of human CCRF-CEM cells assessed as cell growth at 10 uM after 48 hrs by sulforhodamine B assay; format: functional; settings: read-out: Activity
In short: (§4)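 NCI-60 single-dose screen at 10 µM: cells in RPMI 1640 with 5% FBS, preincubated 24 h, then exposed 48 h at 37 °C. TCA fixation (16% final for suspension cells), SRB staining, absorbance 515 nm. Percent growth relative to time-zero and untreated control plates; negative values indicate cell kill.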

MDA-MB-231 [2] = test: Growth inhibition of human MDA-MB-231 cells after 48 hrs by sulforhodamine B assay; format: functional; settings: MDA-MB-231, 48 h
In short: (§5)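 NCI-60 panel cells grown in RPMI 1640 with 5% FBS and 2 mM L-glutamine, seeded at 5000–40,000 cells/well and preincubated 24 h. Five 10-fold dilutions (0.001–100 µM) from DMSO stocks were added for 48 h at 37 °C. Adherent cells were fixed with cold TCA (10% final) for 60 min at 4 °C, stained with 0.4% SRB, and read at 515 nm. GI50 was set where 100×(T−T0)/(C−T0)=50.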

786-0 = test: Growth inhibition of human 786-0 cells assessed as cell growth at 10 uM after 48 hrs by sulforhodamine B assay; format: functional; settings: 786-0, 48 h, read-out: Activity; in short: as §4
NCI-H460 = test: Growth inhibition of human NCI-H460 cells assessed as cell growth at 10 uM after 48 hrs by sulforhodamine B assay; format: functional; settings: NCI-H460, 48 h, read-out: Activity; in short: as §1
T47D = test: Growth inhibition of human T47D cells assessed as cell growth at 10 uM after 48 hrs by sulforhodamine B assay; format: functional; settings: read-out: Activity; in short: as §3
A498 = test: Growth inhibition of human A498 cells after 48 hrs by sulforhodamine B assay; format: functional; settings: A498, 48 h; in short: as §2
NCI-H226 = test: Growth inhibition of human NCI-H226 cells assessed as cell growth at 10 uM after 48 hrs by sulforhodamine B assay; format: functional; settings: NCI-H226, 48 h, read-out: Activity; in short: as §1
SF-268 = test: Growth inhibition of human SF268 cells assessed as cell growth at 10 uM after 48 hrs by sulforhodamine B assay; format: functional; settings: SF-268, 48 h, read-out: Activity; in short: as §1
UACC-62 = test: Growth inhibition of human UACC62 cells assessed as cell growth at 10 uM after 48 hrs by sulforhodamine B assay; format: functional; settings: UACC-62, 48 h, read-out: Activity; in short: as §3
IGROV-1 = test: Growth inhibition of human IGROV1 cells assessed as cell growth at 10 uM after 48 hrs by sulforhodamine B assay; format: functional; settings: IGROV-1, 48 h, read-out: Activity; in short: as §4
OVCAR-8 = test: Growth inhibition of human OVCAR8 cells assessed as cell growth at 10 uM after 48 hrs by sulforhodamine B assay; format: functional; settings: OVCAR-8, 48 h, read-out: Activity; in short: as §1
SF-295 = test: Growth inhibition of human SF295 cells after 48 hrs by sulforhodamine B assay; format: functional; settings: SF-295, 48 h; in short: as §5
HOP-62 = test: Growth inhibition of human HOP62 cells assessed as cell growth at 10 uM after 48 hrs by sulforhodamine B assay; format: functional; settings: HOP-62, 48 h, read-out: Activity; in short: as §4
MCF7 = test: Antiproliferative activity against human MCF7 cells by MTT assay; format: functional, cell-based
In short: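 Cells plated at 8 × 10^3/well (MDA-MB-231) or 10^4/well (MCF7) in 96-well plates. Compounds fed in media with 5% FBS (MDA-MB-231) or 1% FBS (MCF7). MTT read-out of viable cells.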

For `COc1ccc(CCN2COc3cc(C)c4c(c3C2)CC[C@@](C)(CC/C=C(\C)CC/C=C(\C)CCC=C(C)C)O4)cc1OC`, the growth at 10 µM (MDA-MB-231 [1]) was 13.2%, the GI50 (CAKI-1) was 3.95 µM and the GI50 (SNB-19) was 1.66 µM. It also gave a GI50 (HL-60(TB)) of 1.9 µM, a growth at 10 µM (U-251) of -71.3% and a growth at 10 µM (OVCAR-3) of -22.9%. For the same molecule, the growth at 10 µM (SK-MEL-2) was 86.4%, the growth at 10 µM (CCRF-CEM) was 0.64% and the GI50 (MDA-MB-231 [2]) was 1.94 µM. For the same molecule, the growth at 10 µM (786-0) was 49.3%, the growth at 10 µM (NCI-H460) was -68.2% and the growth at 10 µM (T47D) was 31.2%. The GI50 (A498) was 1.8 µM, the growth at 10 µM (NCI-H226) was 112% and the growth at 10 µM (SF-268) was -75.2%. The growth at 10 µM (UACC-62) was 91.7%, the growth at 10 µM (IGROV-1) was 31.8% and the growth at 10 µM (OVCAR-8) was -70.7%. It also gave a GI50 (SF-295) of 2.01 µM and a growth at 10 µM (HOP-62) of -34.3%.
For `CC(C)=CCC/C(C)=C/CC/C(C)=C/CC[C@]1(C)CCc2c3c(cc(C)c2O1)OCN(CCCCCCO)C3`, the growth at 10 µM (MDA-MB-231 [1]) was -28.4%, the GI50 (CAKI-1) was 3.79 µM and the GI50 (SNB-19) was 0.632 µM. The GI50 (HL-60(TB)) was 1.37 µM, the growth at 10 µM (U-251) was -91.9% and the growth at 10 µM (OVCAR-3) was -61.6%. For the same molecule, the growth at 10 µM (SK-MEL-2) was 62.4%, the growth at 10 µM (CCRF-CEM) was -20.6% and the GI50 (MDA-MB-231 [2]) was 0.782 µM. For the same molecule, the growth at 10 µM (786-0) was -98%, the growth at 10 µM (NCI-H460) was -15.7% and the growth at 10 µM (T47D) was -51.6%. It also gave a GI50 (A498) of 4.88 µM, a growth at 10 µM (NCI-H226) of 92.5% and a growth at 10 µM (SF-268) of -80.2%. The growth at 10 µM (UACC-62) was 75.8%, the growth at 10 µM (IGROV-1) was -73.7% and the growth at 10 µM (OVCAR-8) was -62.8%. It also gave a GI50 (SF-295) of 0.602 µM, a growth at 10 µM (HOP-62) of -94.5% and an IC50 (MCF7) greater than 20 µM.
With `CC(C)=CCC/C(C)=C/CC/C(C)=C/CC[C@]1(C)CCc2c3c(cc(C)c2O1)OCN(CCCCO)C3` the growth at 10 µM (MDA-MB-231 [1]) was -48.2%, the GI50 (CAKI-1) was 15.2 µM and the GI50 (SNB-19) was 16 µM. The GI50 (HL-60(TB)) was 18.8 µM, the growth at 10 µM (U-251) was -90.5% and the growth at 10 µM (OVCAR-3) was -20.8%. It also gave a growth at 10 µM (CCRF-CEM) of -0.6%, a GI50 (MDA-MB-231 [2]) of 17.9 µM and a growth at 10 µM (786-0) of -49.2%. For the same molecule, the growth at 10 µM (NCI-H460) was -20.4%, the growth at 10 µM (T47D) was -7.14% and the GI50 (A498) was 14.8 µM. For the same molecule, the growth at 10 µM (NCI-H226) was 99.3%, the growth at 10 µM (SF-268) was -70.5% and the growth at 10 µM (UACC-62) was 68.5%. It also gave a growth at 10 µM (IGROV-1) of -15.1%, a growth at 10 µM (OVCAR-8) of -13.3% and a GI50 (SF-295) of 18.2 µM. It also gave a growth at 10 µM (HOP-62) of -84.5% and an IC50 (MCF7) of 16.3 µM.
In the case of `CC(C)=CCC/C(C)=C/CC/C(C)=C/CC[C@]1(C)CCc2c3c(cc(C)c2O1)OCN(C1CCN(Cc2ccccc2)CC1)C3`, the growth at 10 µM (MDA-MB-231 [1]) is reported as 18.2%, the GI50 (CAKI-1) is reported as 1.6 µM and the GI50 (SNB-19) is reported as 1.61 µM. The GI50 (HL-60(TB)) was 0.349 µM, the growth at 10 µM (U-251) was -66.6% and the growth at 10 µM (OVCAR-3) was -47.9%. For the same molecule, the growth at 10 µM (SK-MEL-2) was 109%, the growth at 10 µM (CCRF-CEM) was 2.34% and the GI50 (MDA-MB-231 [2]) was 1.63 µM. For the same molecule, the growth at 10 µM (786-0) was 24.1%, the growth at 10 µM (NCI-H460) was -78.7% and the growth at 10 µM (T47D) was 89.3%. The GI50 (A498) was 1.31 µM, the growth at 10 µM (NCI-H226) was 101% and the growth at 10 µM (SF-268) was 12.9%. For the same molecule, the growth at 10 µM (UACC-62) was 93.6%, the growth at 10 µM (IGROV-1) was -48.5% and the growth at 10 µM (OVCAR-8) was -85.8%. The GI50 (SF-295) was 1.88 µM and the growth at 10 µM (HOP-62) was 111%.
